ChEMBL document CHEMBL4387757, “Synthesis and molecular modeling of novel non-sulfonylureas as hypoglycemic agents and selective ALR2 inhibitors” (Bioorg Med Chem, 2019)

How the values were obtained:
Mus musculus [1] = assay: Antihyperglycemic activity in alloxan-induced diabetic BALB/c mouse model assessed as blood glucose level at 10 mg/kg measured immediately by glucometry analysis; type: functional
Procedure, shortened: (§1)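 Diabetic BALB/c mice; blood sampled before dosing (0 h) and again at 2, 4, 6 and 8 h to measure blood glucose (mg/dl). Values are means ± SEM from three trials.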

[2] = molecular target: T1, Aldo-keto reductase family 1 member B1 (Homo sapiens, UniProt P15121); assay: Inhibition of ALR2 (unknown origin) using sodium dl-glyceraldehyde as substrate preincubated for 10 mins followed by substrate addition by UV-spectrophotometry analysis
Procedure, shortened: (§2)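 Enzyme activity followed by UV spectrophotometry as the decrease in NADPH absorbance at 340 nm. Valproic acid served as positive control for ALR1, sorbinil for ALR2.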

Mus musculus [3] = assay: Antihyperglycemic activity in alloxan-induced diabetic BALB/c mouse model assessed as blood glucose level at 10 mg/kg measured after 8 hrs by glucometry analysis; type: functional; procedure, shortened: as §1
Mus musculus [4] = assay: Antihyperglycemic activity in alloxan-induced diabetic BALB/c mouse model assessed as blood glucose level at 10 mg/kg measured after 4 hrs by glucometry analysis; type: functional; procedure, shortened: as §1
[5] = molecular target: Aldo-keto reductase family 1 member A1 (Homo sapiens, UniProt P14550); assay: Inhibition of ALR1 (unknown origin) using sodium d-glucoronate as substrate preincubated for 10 mins followed by substrate addition by UV-spectrophotometry analysis; procedure, shortened: as §2
[6] = molecular target: T1, Aldo-keto reductase family 1 member B1; assay: Selectivity index, ratio of IC50 for ALR1 (unknown origin) to IC50 for ALR2 (unknown origin)
Mus musculus [7] = assay: Antihyperglycemic activity in alloxan-induced diabetic BALB/c mouse model assessed as reduction in blood glucose level at 10 mg/kg measured after 8 hrs by glucometry analysis relative to control; type: functional
Procedure, shortened: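 Diabetic BALB/c mice; blood glucose measured at 0 h and at 2, 4, 6 and 8 h. Percent inhibition of blood glucose was calculated at 8 h. Three trials.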

Mus musculus [8] = assay: Antihyperglycemic activity in alloxan-induced diabetic BALB/c mouse model assessed as blood glucose level at 10 mg/kg measured after 6 hrs by glucometry analysis; type: functional; procedure, shortened: as §1
Mus musculus [9] = assay: Antihyperglycemic activity in alloxan-induced diabetic BALB/c mouse model assessed as blood glucose level at 10 mg/kg measured after 2 hrs by glucometry analysis; type: functional; procedure, shortened: as §1

Chain of Aldo-keto reductase family 1 member A1 (P14550 2-325 limits assumed): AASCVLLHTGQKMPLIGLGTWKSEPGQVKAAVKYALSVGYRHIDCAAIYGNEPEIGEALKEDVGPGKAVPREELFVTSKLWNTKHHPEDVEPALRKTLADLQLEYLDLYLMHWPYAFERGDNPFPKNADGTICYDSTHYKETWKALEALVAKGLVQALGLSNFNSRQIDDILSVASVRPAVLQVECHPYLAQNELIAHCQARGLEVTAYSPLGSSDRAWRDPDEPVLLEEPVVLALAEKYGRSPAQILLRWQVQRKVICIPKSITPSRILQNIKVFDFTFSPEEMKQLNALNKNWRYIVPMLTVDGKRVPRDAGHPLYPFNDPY

## O=C(CN1C(=O)NC2(CCCCC2)C1=O)Nc1ccc(Cl)cc1
Mus musculus [1]
  Activity: 406 mg/dL
[2]
  IC50: 1130 nM
Mus musculus [3]
  Activity: 85 mg/dL
Mus musculus [4]
  Activity: 242 mg/dL
[5]
  IC50: 20.7 µM
[6]
  Ratio IC50: 18.3
Mus musculus [7]
  inhibition in vivo at 10 mg/kg: 79.2%
Mus musculus [8]
  Activity: 170 mg/dL
Mus musculus [9]
  Activity: 347 mg/dL

## O=C(CN1C(=O)NC2(C1=O)c1ccccc1-c1ccccc12)Nc1ccc(Cl)cc1
Mus musculus [1]
  Activity: 460 mg/dL
[2]
  IC50: 1030 nM
Mus musculus [3]
  Activity: 90 mg/dL
Mus musculus [4]
  Activity: 234 mg/dL
[5]
  IC50: 22.2 µM
[6]
  Ratio IC50: 21.6
Mus musculus [7]
  inhibition in vivo at 10 mg/kg: 80.4%
Mus musculus [8]
  Activity: 189 mg/dL
Mus musculus [9]
  Activity: 350 mg/dL

## Cc1ccc(NC(=O)CN2C(=O)NC3(C2=O)c2ccccc2-c2ccccc23)cc1
Mus musculus [1]
  Activity: 358 mg/dL
[2]
  IC50: 6210 nM
Mus musculus [3]
  Activity: 167 mg/dL
Mus musculus [4]
  Activity: 283 mg/dL
[5]
  IC50: 10.9 µM
[6]
  Ratio IC50: 1.76
Mus musculus [7]
  inhibition in vivo at 10 mg/kg: 53.4%
Mus musculus [8]
  Activity: 211 mg/dL
Mus musculus [9]
  Activity: 314 mg/dL

## O=C(CN1C(=O)NC2(CCCCC2)C1=O)Nc1ccc(Br)cc1
Mus musculus [1]
  Activity: 459 mg/dL
[2]
  IC50: 720 nM
Mus musculus [3]
  Activity: 69 mg/dL
Mus musculus [4]
  Activity: 276 mg/dL
[5]
  IC50: 31.2 µM
[6]
  Ratio IC50: 43.4
Mus musculus [7]
  inhibition in vivo at 10 mg/kg: 85.1%
Mus musculus [8]
  Activity: 182 mg/dL
Mus musculus [9]
  Activity: 386 mg/dL

## Cc1ccc(NC(=O)CN2C(=O)NC3(CCCCC3)C2=O)cc1
Mus musculus [1]
  Activity: 387 mg/dL
[2]
  IC50: 10200 nM
Mus musculus [3]
  Activity: 115 mg/dL
Mus musculus [4]
  Activity: 268 mg/dL
[5]
  IC50: 6.43 µM
[6]
  Ratio IC50: 0.63
Mus musculus [7]
  inhibition in vivo at 10 mg/kg: 70.3%
Mus musculus [8]
  Activity: 197 mg/dL
Mus musculus [9]
  Activity: 305 mg/dL

## COc1ccc(NC(=O)CN2C(=O)NC3(CCCCC3)C2=O)cc1
Mus musculus [1]
  Activity: 370 mg/dL
[2]
  IC50: 2760 nM
Mus musculus [3]
  Activity: 163 mg/dL
Mus musculus [4]
  Activity: 299 mg/dL
[5]
  IC50: 25.8 µM
[6]
  Ratio IC50: 9.36
Mus musculus [7]
  inhibition in vivo at 10 mg/kg: 56.1%
Mus musculus [8]
  Activity: 231 mg/dL
Mus musculus [9]
  Activity: 322 mg/dL

## O=C(CN1C(=O)NC2(CCCCC2)C1=O)Nc1ccc(Cl)cc1Cl
Mus musculus [1]
  Activity: 384 mg/dL
[2]
  IC50: 1950 nM
Mus musculus [3]
  Activity: 121 mg/dL
Mus musculus [4]
  Activity: 269 mg/dL
[5]
  IC50: 32.9 µM
[6]
  Ratio IC50: 16.9
Mus musculus [7]
  inhibition in vivo at 10 mg/kg: 68.5%
Mus musculus [8]
  Activity: 217 mg/dL
Mus musculus [9]
  Activity: 319 mg/dL

## O=C(CN1C(=O)NC2(C1=O)c1ccccc1-c1ccccc12)Nc1ccc(Br)cc1
Mus musculus [1]
  Activity: 452 mg/dL
[2]
  IC50: 930 nM
Mus musculus [3]
  Activity: 85 mg/dL
Mus musculus [4]
  Activity: 218 mg/dL
[5]
  IC50: 30.3 µM
[6]
  Ratio IC50: 32.6
Mus musculus [7]
  inhibition in vivo at 10 mg/kg: 81.1%
Mus musculus [8]
  Activity: 173 mg/dL
Mus musculus [9]
  Activity: 331 mg/dL

## CCOc1cc(CC(=O)N[C@@H](CC(C)C)c2ccccc2N2CCCCC2)ccc1C(=O)O [REPAGLINIDE]
Mus musculus [1]
  Activity: 392 mg/dL
Mus musculus [3]
  Activity: 94 mg/dL
Mus musculus [4]
  Activity: 259 mg/dL
Mus musculus [7]
  inhibition in vivo at 10 mg/kg: 66.1%
Mus musculus [8]
  Activity: 160 mg/dL
Mus musculus [9]
  Activity: 313 mg/dL

## O=C(CN1C(=O)NC2(C1=O)c1ccccc1-c1ccccc12)Nc1ccc(Cl)cc1Cl
Mus musculus [1]
  Activity: 398 mg/dL
[2]
  IC50: 370 nM
Mus musculus [3]
  Activity: 63 mg/dL
Mus musculus [4]
  Activity: 223 mg/dL
[5]
  IC50: 35.5 µM
[6]
  Ratio IC50: 96
Mus musculus [7]
  inhibition in vivo at 10 mg/kg: 84.3%
Mus musculus [8]
  Activity: 168 mg/dL
Mus musculus [9]
  Activity: 290 mg/dL

## COc1ccc(NC(=O)CN2C(=O)NC3(C2=O)c2ccccc2-c2ccccc23)cc1
Mus musculus [1]
  Activity: 320 mg/dL
[2]
  IC50: 2870 nM
Mus musculus [3]
  Activity: 370 mg/dL
Mus musculus [4]
  Activity: 237 mg/dL
[5]
  IC50: 24.3 µM
[6]
  Ratio IC50: 8.45
Mus musculus [8]
  Activity: 279 mg/dL
Mus musculus [9]
  Activity: 258 mg/dL
